Experimental data as given in ChEMBL document CHEMBL4130391, “Novel methyl indolinone-6-carboxylates containing an indole moiety as angiokinase inhibitors” (Eur J Med Chem, 2017).

Columns and labels:
[1] = target: Platelet-derived growth factor receptor beta (Homo sapiens, UniProt P09619); experiment: (§1) Inhibition of N-terminal GST tagged human PDGFRbeta (557 to 1106 end residues) cytoplasmic domain expressed in baculovirus expression system preincubated for 10 mins followed by fluorescein amidite-labelled peptide substrate addition measured after 1 hr by mobility shift assay
Summary of the method: (§2)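 Enzyme and compound were preincubated for 10 min at room temperature. FAM-labelled peptide plus ATP was then added and reacted 1 h at 28°C, stopped with EDTA buffer, and run in duplicate. Inhibition = (max − conversion)/(max − min) × 100.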

A549 = experiment: Antiproliferative activity against human A549 cells after 72 hrs by MTT assay; type: functional, cell-based; conditions: A549, 72 h
HT-29 [2] = experiment: Antiproliferative activity against human HT-29 cells after 72 hrs by MTT assay; type: functional, cell-based; conditions: HT-29, 72 h
[3] = target: T1, Vascular endothelial growth factor receptor 2 (Homo sapiens, UniProt P35968); experiment: as §1, with “biotinylated DYKDDDDK” for “GST”, “VEGFR2 (790” for “PDGFRbeta (557”, “1356” for “1106”, “system at 1 uM” for “system”, “assay relative to control” for “assay”; summary of the method: as §2
[4] = target: T1, Vascular endothelial growth factor receptor 2; experiment: Inhibition of N-terminal biotinylated DYKDDDDK tagged human VEGFR2 (790 to 1356 end residues) cytoplasmic domain expressed in baculovirus expression system preincubated for 10 mins followed by fluorescein amidite-labelled peptide substrate addition measured after 1 hr by mobility shift assay
MCF7 [5] = experiment: Antiproliferative activity against human MCF7 cells after 72 hrs by MTT assay; type: functional, cell-based; conditions: MCF7, 72 h
HEK-293T = experiment: Cytotoxicity against HEK293T cells assessed as reduction in cell viability at 10 uM after 72 hrs by MTT assay; type: cell-based; conditions: human
Summary of the method: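 HEK293T cells, about 4 × 10^3 per well, were grown in MEM with 10% FBS at 37°C in 5% CO2 for 24 h. Cells were then exposed to compound for 72 h. MTT was added at 5 µg/mL final for 4 h at 37°C and the formazan dissolved in DMSO. Absorbance was read at 492 nm with 630 nm as reference.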

HUVEC [6] = experiment: Induction of apoptosis in HUVEC assessed as early apoptotic cells at 0.3 uM measured after 48 hrs by Annexin-V-FITC/propidium iodide staining based flow cytometry (reference value: 1.78 %); type: functional, Homo sapiens
HUVEC [7] = experiment: Induction of apoptosis in HUVEC assessed as late apoptotic cells at 0.3 uM measured after 48 hrs by Annexin-V-FITC/propidium iodide staining based flow cytometry (reference value: 5.79 %); type: functional, Homo sapiens
HUVEC [8] = experiment: Induction of apoptosis in HUVEC assessed as early apoptotic cells at 1 uM measured after 48 hrs by Annexin-V-FITC/propidium iodide staining based flow cytometry (reference value: 1.78 %); type: functional, Homo sapiens
HUVEC [9] = experiment: Induction of apoptosis in HUVEC assessed as late apoptotic cells at 1 uM measured after 48 hrs by Annexin-V-FITC/propidium iodide staining based flow cytometry (reference value: 5.79 %); type: functional, Homo sapiens
HUVEC [10] = experiment: Induction of apoptosis in HUVEC assessed as early apoptotic cells at 3 uM measured after 48 hrs by Annexin-V-FITC/propidium iodide staining based flow cytometry (reference value: 1.78 %); type: functional, Homo sapiens
HUVEC [11] = experiment: Induction of apoptosis in HUVEC assessed as late apoptotic cells at 3 uM measured after 48 hrs by Annexin-V-FITC/propidium iodide staining based flow cytometry (reference value: 5.79 %); type: functional, Homo sapiens
HT-29 [12] = experiment: Induction of apoptosis in human HT-29 cells assessed as early apoptotic cells at 0.3 uM measured after 48 hrs by Annexin-V-FITC/propidium iodide staining based flow cytometry (reference value: 0.99 %); type: functional
HT-29 [13] = experiment: Induction of apoptosis in human HT-29 cells assessed as late apoptotic cells at 0.3 uM measured after 48 hrs by Annexin-V-FITC/propidium iodide staining based flow cytometry (reference value: 10.60 %); type: functional
HT-29 [14] = experiment: Induction of apoptosis in human HT-29 cells assessed as early apoptotic cells at 1 uM measured after 48 hrs by Annexin-V-FITC/propidium iodide staining based flow cytometry (reference value: 0.99 %); type: functional
HT-29 [15] = experiment: Induction of apoptosis in human HT-29 cells assessed as late apoptotic cells at 1 uM measured after 48 hrs by Annexin-V-FITC/propidium iodide staining based flow cytometry (reference value: 10.60 %); type: functional
HT-29 [16] = experiment: Induction of apoptosis in human HT-29 cells assessed as early apoptotic cells at 3 uM measured after 48 hrs by Annexin-V-FITC/propidium iodide staining based flow cytometry (reference value: 0.99 %); type: functional
HT-29 [17] = experiment: Induction of apoptosis in human HT-29 cells assessed as late apoptotic cells at 3 uM measured after 48 hrs by Annexin-V-FITC/propidium iodide staining based flow cytometry (reference value: 10.60 %); type: functional
MCF7 [18] = experiment: Induction of apoptosis in human MCF7 cells assessed as early apoptotic cells at 0.3 uM measured after 48 hrs by Annexin-V-FITC/propidium iodide staining based flow cytometry (reference value: 1.32 %); type: functional
MCF7 [19] = experiment: Induction of apoptosis in human MCF7 cells assessed as late apoptotic cells at 0.3 uM measured after 48 hrs by Annexin-V-FITC/propidium iodide staining based flow cytometry (reference value: 13.68 %); type: functional
MCF7 [20] = experiment: Induction of apoptosis in human MCF7 cells assessed as early apoptotic cells at 1 uM measured after 48 hrs by Annexin-V-FITC/propidium iodide staining based flow cytometry (reference value: 1.32 %); type: functional
MCF7 [21] = experiment: Induction of apoptosis in human MCF7 cells assessed as late apoptotic cells at 1 uM measured after 48 hrs by Annexin-V-FITC/propidium iodide staining based flow cytometry (reference value: 13.68 %); type: functional
MCF7 [22] = experiment: Induction of apoptosis in human MCF7 cells assessed as early apoptotic cells at 3 uM measured after 48 hrs by Annexin-V-FITC/propidium iodide staining based flow cytometry (reference value: 1.32 %); type: functional
MCF7 [23] = experiment: Induction of apoptosis in human MCF7 cells assessed as late apoptotic cells at 3 uM measured after 48 hrs by Annexin-V-FITC/propidium iodide staining based flow cytometry (reference value: 13.68 %); type: functional
HUVEC [24] = experiment: Induction of apoptosis in HUVEC measured after 48 hrs by Annexin-V-FITC/propidium iodide staining based flow cytometry; type: functional, cell-based; conditions: Homo sapiens
[25] = target: Fibroblast growth factor receptor 1 (Homo sapiens, UniProt P11362); experiment: Inhibition of N-terminal GST tagged human FGFR1 (398 to 822 end residues) cytoplasmic domain expressed in baculovirus expression system preincubated for 10 mins followed by fluorescein amidite-labelled peptide substrate addition measured after 1 hr by mobility shift assay
Chain of Fibroblast growth factor receptor 1 (P11362 whole entry, the tested form may be a part): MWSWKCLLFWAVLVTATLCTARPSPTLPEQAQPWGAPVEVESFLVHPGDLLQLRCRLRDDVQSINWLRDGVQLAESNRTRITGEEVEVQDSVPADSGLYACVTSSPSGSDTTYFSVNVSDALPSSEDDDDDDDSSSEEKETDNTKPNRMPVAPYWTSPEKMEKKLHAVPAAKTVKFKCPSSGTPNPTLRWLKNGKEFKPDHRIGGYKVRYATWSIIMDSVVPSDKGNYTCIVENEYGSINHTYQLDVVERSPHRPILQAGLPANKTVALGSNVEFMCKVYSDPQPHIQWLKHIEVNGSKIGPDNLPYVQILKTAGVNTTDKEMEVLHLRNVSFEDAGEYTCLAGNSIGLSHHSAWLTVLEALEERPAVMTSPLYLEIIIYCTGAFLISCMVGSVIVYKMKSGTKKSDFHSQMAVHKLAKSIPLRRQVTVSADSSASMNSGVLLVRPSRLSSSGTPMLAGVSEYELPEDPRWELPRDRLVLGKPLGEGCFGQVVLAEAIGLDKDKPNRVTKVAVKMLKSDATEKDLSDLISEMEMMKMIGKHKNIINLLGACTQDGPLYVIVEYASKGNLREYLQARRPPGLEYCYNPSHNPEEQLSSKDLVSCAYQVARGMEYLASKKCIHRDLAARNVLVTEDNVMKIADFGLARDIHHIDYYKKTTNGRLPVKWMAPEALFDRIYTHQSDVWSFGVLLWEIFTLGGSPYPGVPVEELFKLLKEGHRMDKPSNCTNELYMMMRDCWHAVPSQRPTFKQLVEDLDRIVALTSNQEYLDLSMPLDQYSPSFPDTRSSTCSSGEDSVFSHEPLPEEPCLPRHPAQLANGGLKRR

Chain of Platelet-derived growth factor receptor beta (P09619 whole entry, the tested form may be a part): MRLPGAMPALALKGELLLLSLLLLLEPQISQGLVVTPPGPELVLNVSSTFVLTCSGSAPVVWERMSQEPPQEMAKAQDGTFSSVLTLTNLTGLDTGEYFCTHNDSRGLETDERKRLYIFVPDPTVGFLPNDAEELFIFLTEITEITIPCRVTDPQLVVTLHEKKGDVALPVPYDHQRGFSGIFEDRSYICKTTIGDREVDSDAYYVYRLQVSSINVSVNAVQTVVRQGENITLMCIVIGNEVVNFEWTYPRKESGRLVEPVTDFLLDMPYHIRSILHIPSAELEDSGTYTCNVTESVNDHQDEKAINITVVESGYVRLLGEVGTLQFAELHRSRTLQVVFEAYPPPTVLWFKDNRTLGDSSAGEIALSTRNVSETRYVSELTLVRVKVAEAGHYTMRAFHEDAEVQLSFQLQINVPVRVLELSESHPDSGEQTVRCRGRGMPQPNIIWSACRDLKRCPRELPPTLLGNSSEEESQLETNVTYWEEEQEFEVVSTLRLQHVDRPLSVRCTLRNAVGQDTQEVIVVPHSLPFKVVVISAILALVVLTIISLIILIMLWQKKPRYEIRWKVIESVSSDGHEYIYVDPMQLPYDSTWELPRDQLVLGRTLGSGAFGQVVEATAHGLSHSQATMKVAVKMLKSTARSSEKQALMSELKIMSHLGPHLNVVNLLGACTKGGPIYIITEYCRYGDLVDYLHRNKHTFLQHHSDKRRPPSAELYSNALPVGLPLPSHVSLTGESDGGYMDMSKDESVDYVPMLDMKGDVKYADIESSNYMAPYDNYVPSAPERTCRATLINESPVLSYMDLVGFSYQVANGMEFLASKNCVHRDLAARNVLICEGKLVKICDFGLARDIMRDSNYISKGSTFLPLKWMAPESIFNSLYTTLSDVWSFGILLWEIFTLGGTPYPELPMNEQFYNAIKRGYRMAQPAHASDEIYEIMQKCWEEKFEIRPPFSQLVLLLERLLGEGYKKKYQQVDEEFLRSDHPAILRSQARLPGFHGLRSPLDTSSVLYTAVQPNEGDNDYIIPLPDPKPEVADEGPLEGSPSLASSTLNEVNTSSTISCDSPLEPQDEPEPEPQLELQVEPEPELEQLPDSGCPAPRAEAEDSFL
T1 sequence (P35968 whole entry, the tested form may be a part): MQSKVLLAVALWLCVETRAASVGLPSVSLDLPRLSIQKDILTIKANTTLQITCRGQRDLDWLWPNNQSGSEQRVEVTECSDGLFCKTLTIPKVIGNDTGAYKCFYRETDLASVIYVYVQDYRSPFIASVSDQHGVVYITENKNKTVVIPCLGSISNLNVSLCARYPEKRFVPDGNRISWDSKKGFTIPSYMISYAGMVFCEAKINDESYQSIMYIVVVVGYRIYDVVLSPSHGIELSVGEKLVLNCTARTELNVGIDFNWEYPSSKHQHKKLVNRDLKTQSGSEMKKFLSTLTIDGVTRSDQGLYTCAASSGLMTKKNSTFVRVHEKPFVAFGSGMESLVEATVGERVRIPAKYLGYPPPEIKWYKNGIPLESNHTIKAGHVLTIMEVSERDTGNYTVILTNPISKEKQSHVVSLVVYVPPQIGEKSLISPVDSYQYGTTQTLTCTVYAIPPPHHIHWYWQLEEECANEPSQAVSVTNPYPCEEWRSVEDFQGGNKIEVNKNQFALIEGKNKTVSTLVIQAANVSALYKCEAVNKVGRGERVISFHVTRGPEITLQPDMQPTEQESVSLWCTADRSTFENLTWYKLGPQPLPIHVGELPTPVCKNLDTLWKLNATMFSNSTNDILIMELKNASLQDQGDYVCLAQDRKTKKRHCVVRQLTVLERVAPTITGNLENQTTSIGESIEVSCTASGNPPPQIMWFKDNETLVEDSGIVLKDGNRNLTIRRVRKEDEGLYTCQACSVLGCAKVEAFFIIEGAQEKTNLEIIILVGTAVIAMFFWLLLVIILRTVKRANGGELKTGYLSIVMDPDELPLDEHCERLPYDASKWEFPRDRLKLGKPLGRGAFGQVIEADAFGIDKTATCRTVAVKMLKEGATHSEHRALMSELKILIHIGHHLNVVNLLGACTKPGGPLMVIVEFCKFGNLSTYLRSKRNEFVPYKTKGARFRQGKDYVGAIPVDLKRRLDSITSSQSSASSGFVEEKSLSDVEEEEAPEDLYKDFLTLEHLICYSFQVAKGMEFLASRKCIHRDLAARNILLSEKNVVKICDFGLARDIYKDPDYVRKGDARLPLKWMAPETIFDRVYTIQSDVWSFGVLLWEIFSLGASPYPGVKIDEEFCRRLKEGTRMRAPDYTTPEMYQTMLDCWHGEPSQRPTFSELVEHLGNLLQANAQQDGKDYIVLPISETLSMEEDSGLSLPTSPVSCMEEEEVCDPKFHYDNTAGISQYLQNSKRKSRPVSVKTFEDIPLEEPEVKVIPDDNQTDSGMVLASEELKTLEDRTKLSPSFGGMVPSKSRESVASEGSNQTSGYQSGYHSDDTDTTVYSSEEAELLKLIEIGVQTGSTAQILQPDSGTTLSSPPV

SMILES: COC(=O)c1ccc2c(c1)NC(=O)/C2=C(\Nc1ccc2c(c1)cc(C(=O)N1CCN(C)CC1)n2C)c1ccccc1
- IC50 [1]: 0.0442 µM
- IC50 (A549): 75.2 µM
- IC50 (HT-29 [2]): 1.1 µM

SMILES: CCn1c(C(=O)N2CCN(C)CC2)cc2cc(N/C(=C3\C(=O)Nc4cc(C(=O)OC)ccc43)c3ccccc3)ccc21
- IC50 [1]: 0.039 µM
- IC50 (A549): 11.9 µM
- IC50 (HT-29 [2]): 2.19 µM

SMILES: COC(=O)c1ccc2c(c1)NC(=O)/C2=C(\Nc1ccc2[nH]cc(CN3CCOCC3)c2c1)c1ccccc1
- IC50 [1]: 0.242 µM

SMILES: COC(=O)c1ccc2c(c1)NC(=O)/C2=C(\Nc1ccc2[nH]cc(CN3CCN(C)CC3)c2c1)c1ccccc1
- inhibition [3]: 59%
- IC50 [1]: 0.135 µM
- IC50 (A549): 7.4 µM

SMILES: COC(=O)c1ccc2c(c1)NC(=O)/C2=C(\Nc1ccc2[nH]c(C(=O)N(C)C)cc2c1)c1ccccc1
- IC50 [4]: > 1 µM
- IC50 (A549): > 100 µM
- IC50 (HT-29 [2]): > 100 µM

SMILES: COC(=O)c1ccc2c(c1)NC(=O)/C2=C(\Nc1ccc2[nH]c(CN(C)C)cc2c1)c1ccccc1
- IC50 (A549): 16.4 µM
- IC50 (MCF7 [5]): 2.32 µM
- IC50 (HT-29 [2]): 0.98 µM

SMILES: COC(=O)c1ccc2c(c1)NC(=O)/C2=C(\Nc1ccc2[nH]cc(CN(C)C)c2c1)c1ccccc1
- IC50 [4]: > 1 µM
- IC50 [1]: 0.0607 µM
- IC50 (A549): 2.27 µM
- IC50 (MCF7 [5]): 3.94 µM
- IC50 (HT-29 [2]): 0.13 µM

SMILES: COC(=O)c1ccc2c(c1)NC(=O)/C2=C(\Nc1ccc(N(C)C(=O)CN2CCN(C)CC2)cc1)c1ccccc1 [NINTEDANIB]
- IC50 (A549): 22.6 µM
- IC50 (MCF7 [5]): 8.28 µM
- IC50 (HT-29 [2]): 0.83 µM

SMILES: COC(=O)c1ccc2c(c1)NC(=O)/C2=C(\Nc1ccc2nc(CN(C)C)oc2c1)c1ccccc1
- IC50 [4]: > 1 µM
- IC50 [1]: > 0.5 µM
- IC50 (A549): > 100 µM

SMILES: COC(=O)c1ccc2c(c1)NC(=O)/C2=C(\Nc1ccc2[nH]c(C(=O)N3CCN(C)CC3)cc2c1)c1ccccc1
- IC50 [1]: 0.022 µM
- IC50 (A549): 2.99 µM
- IC50 (MCF7 [5]): 1.56 µM
- IC50 (HT-29 [2]): 1.17 µM
- Activity (HEK-293T): Non-Toxic
- Activity (HUVEC [6]): 5.68%
- Activity (HUVEC [7]): 17.62%
- Activity (HUVEC [8]): 3.97%
- Activity (HUVEC [9]): 77.6%
- Activity (HUVEC [10]): 1.51%
- Activity (HUVEC [11]): 93.77%
- Activity (HT-29 [12]): 2.31%
- Activity (HT-29 [13]): 14.15%
- Activity (HT-29 [14]): 0.44%
- Activity (HT-29 [15]): 74.82%
- Activity (HT-29 [16]): 0.05%
- Activity (HT-29 [17]): 98.81%
- Activity (MCF7 [18]): 1.27%
- Activity (MCF7 [19]): 18.25%
- Activity (MCF7 [20]): 0.65%
- Activity (MCF7 [21]): 34.43%
- Activity (MCF7 [22]): 0.28%
- Activity (MCF7 [23]): 94.04%
- Activity (HUVEC [24]): Dose-dependent effect
- IC50 [25]: 1.51 µM

SMILES: CCn1cc(CN(C)C)c2cc(N/C(=C3\C(=O)Nc4cc(C(=O)OC)ccc43)c3ccccc3)ccc21
- IC50 [1]: 0.0343 µM
- IC50 (A549): 7.63 µM
- IC50 (MCF7 [5]): 5.53 µM
- IC50 (HT-29 [2]): 6.79 µM

SMILES: COC(=O)c1ccc2c(c1)NC(=O)/C2=C(\Nc1ccc2c(c1)nc(CN(C)C)n2C)c1ccccc1
- IC50 [1]: 0.0455 µM
- IC50 (A549): > 100 µM
- IC50 (MCF7 [5]): > 100 µM
- IC50 (HT-29 [2]): 89.9 µM

SMILES: COC(=O)c1ccc2c(c1)NC(=O)/C2=C(\Nc1ccc2nc(CN3CCN(C)CC3)oc2c1)c1ccccc1
- inhibition [3]: 79%
- IC50 [1]: 0.116 µM
- IC50 (A549): > 100 µM

SMILES: COC(=O)c1ccc2c(c1)NC(=O)/C2=C(\Nc1ccc2c(c1)c(CN(C)C)cn2C(C)C)c1ccccc1
- IC50 [1]: 0.0492 µM
- IC50 (A549): 4.32 µM
- IC50 (MCF7 [5]): 5.67 µM
- IC50 (HT-29 [2]): 0.25 µM

SMILES: COC(=O)c1ccc2c(c1)NC(=O)/C2=C(\Nc1ccc2c(c1)nc(CN1CCN(C)CC1)n2C)c1ccccc1
- IC50 [1]: 0.061 µM
- IC50 (A549): 40.5 µM
- IC50 (MCF7 [5]): 22.5 µM
- IC50 (HT-29 [2]): 0.7 µM

SMILES: COC(=O)c1ccc2c(c1)NC(=O)/C2=C(\Nc1ccc2c(c1)c(CN(C)C)cn2C)c1ccccc1
- IC50 [1]: 0.0646 µM
- IC50 (A549): 6.01 µM
- IC50 (MCF7 [5]): 2.28 µM
- IC50 (HT-29 [2]): 0.46 µM

SMILES: COC(=O)c1ccc2c(c1)NC(=O)/C2=C(\Nc1ccc2c(c1)c(CN1CCN(C)CC1)cn2C)c1ccccc1
- IC50 [4]: > 1 µM
- IC50 [1]: 0.0917 µM
- IC50 (A549): 6.15 µM
- IC50 (MCF7 [5]): 4.01 µM
- IC50 (HT-29 [2]): 0.87 µM

SMILES: COC(=O)c1ccc2c(c1)NC(=O)/C2=C(\Nc1ccc2[nH]c(CN3CCN(C)CC3)cc2c1)c1ccccc1
- IC50 [1]: 0.0927 µM
- IC50 (A549): 39.1 µM
- IC50 (MCF7 [5]): 3.27 µM
- IC50 (HT-29 [2]): 0.32 µM
